Experimental data: ChEMBL document CHEMBL3392997, “Interconversion of Functional Activity by Minor Structural Alterations in Nonpeptide AT2 Receptor Ligands” (ACS Med Chem Lett, 2015)
Calls of active or inactive are those of the source. No cut-off for these calls is given here.

Tests used:
[1] = target: T1, Type-2 angiotensin II receptor (Homo sapiens) (UniProt P50052); settings: NG108-15, 10 uM
T1 sequence (whole entry): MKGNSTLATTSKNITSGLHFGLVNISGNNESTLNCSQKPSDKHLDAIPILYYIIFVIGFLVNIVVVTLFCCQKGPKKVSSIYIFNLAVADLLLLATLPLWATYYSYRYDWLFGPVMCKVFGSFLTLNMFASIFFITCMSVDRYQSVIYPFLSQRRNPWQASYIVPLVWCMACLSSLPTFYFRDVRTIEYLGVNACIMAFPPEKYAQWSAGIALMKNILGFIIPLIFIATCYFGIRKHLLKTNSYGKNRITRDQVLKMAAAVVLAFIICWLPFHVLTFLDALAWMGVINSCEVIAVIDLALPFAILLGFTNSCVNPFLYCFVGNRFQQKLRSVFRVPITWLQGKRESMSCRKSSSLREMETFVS

[2] = Binding affinity to AT2 receptor (unknown origin)
[3] = target: T1, Type-2 angiotensin II receptor (Homo sapiens); experiment: Agonist activity at AT2 receptor (unknown origin) expressed in NG108-15 cells assessed as induction of neurite outgrowth at 10 nM after 3 days in presence of 10 uM AT2 receptor antagonist PD 123,319 by phase contrast microscopy; assay type: cell-based
How it was run: (§1)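 Undifferentiated NG108-15 cells were plated at 3.6×10^4 cells per 35 mm dish and cultured 3 days with agent alone, or with 10 μM PD 123,319 or 100 nM Ang II. Phase-contrast micrographs were taken. A cell with at least one neurite longer than its cell body scored positive, expressed as percent of total cells counted (at least 400). Two-way ANOVA.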

[4] = target: T1, Type-2 angiotensin II receptor (Homo sapiens); experiment: Agonist activity at AT2 receptor (unknown origin) expressed in NG108-15 cells assessed as induction of neurite outgrowth at 10 nM after 3 days by phase contrast microscopy; assay type: cell-based
How it was run: as §1

[5] = target: T2, Type-1 angiotensin II receptor (Homo sapiens, UniProt P30556); experiment: Displacement of [125I]-[Sar1,Leu8]angiotensin II from human AT1 receptor expressed in african green monkey COS7 cells; assay type: cell-based, COS-7
T2 sequence (P30556 whole entry): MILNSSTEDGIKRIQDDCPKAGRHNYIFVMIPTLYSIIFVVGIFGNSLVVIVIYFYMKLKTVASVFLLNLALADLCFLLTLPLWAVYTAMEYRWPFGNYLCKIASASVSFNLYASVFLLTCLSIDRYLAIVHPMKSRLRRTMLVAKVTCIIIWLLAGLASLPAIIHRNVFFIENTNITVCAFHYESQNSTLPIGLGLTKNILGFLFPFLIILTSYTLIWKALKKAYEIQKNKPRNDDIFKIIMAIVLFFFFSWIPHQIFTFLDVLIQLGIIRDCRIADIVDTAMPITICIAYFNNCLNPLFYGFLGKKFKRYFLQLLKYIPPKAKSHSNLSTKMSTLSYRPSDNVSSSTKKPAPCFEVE

[6] = target: T1, Type-2 angiotensin II receptor (Homo sapiens); experiment: Antagonist activity against AT2 receptor (unknown origin) expressed in NG108-15 cells assessed as reduction in angiotension-2-induced neurite outgrowth at 10 nM after 3 days by phase contrast microscopy; assay type: cell-based
How it was run: as §1

[7] = target: T1, Type-2 angiotensin II receptor (Homo sapiens); experiment: Agonist activity at AT2 receptor (unknown origin) expressed in NG108-15 cells assessed as induction of neurite outgrowth at 100 nM after 3 days by phase contrast microscopy; assay type: cell-based
How it was run: as §1

[8] = target: T3, Type-1 angiotensin II receptor A (Rattus norvegicus, UniProt P25095); experiment: Displacement of [125I]-Ang II from AT1 receptor in rat liver membranes after 2 hrs by gamma-counting method; assay type: cell membranes, Membrane
T3 sequence (P25095 whole entry): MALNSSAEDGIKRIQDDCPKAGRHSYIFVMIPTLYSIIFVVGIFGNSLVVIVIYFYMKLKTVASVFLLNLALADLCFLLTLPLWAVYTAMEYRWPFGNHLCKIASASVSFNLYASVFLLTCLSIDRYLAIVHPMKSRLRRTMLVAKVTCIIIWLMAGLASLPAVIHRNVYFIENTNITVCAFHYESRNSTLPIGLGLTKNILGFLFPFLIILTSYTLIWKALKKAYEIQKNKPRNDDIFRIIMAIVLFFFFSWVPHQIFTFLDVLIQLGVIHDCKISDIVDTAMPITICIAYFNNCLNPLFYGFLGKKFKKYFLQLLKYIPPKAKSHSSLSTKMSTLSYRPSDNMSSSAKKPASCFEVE

For Cc1cc(Cn2cnc3c2C[C@@H](C(=O)O)N(C(=O)C(c2ccccc2)c2ccccc2)C3)ccc1N(C)C, which inhibition [1] is on record?
Its inhibition is “Active”.

Which IC50 [2] does the source give for CCCCOC(=O)NS(=O)(=O)c1ccc(CCC)cc1-c1ccc(Cn2c(CC)nc3c(C)cc(C)nc32)cc1 here?
The IC50 was 4.2 nM.

For CCCCOC(=O)NS(=O)(=O)c1cc(CC(C)C)ccc1-c1ccc(Cn2ccnc2)cc1, which Activity [3] is on record?
The Activity was “inactive”.

What about the Activity [4] of the same compound?
Its Activity is “Active”.

Which results are given for CCCCOC(=O)NS(=O)(=O)c1ccc(CC(C)C)cc1-c1ccc(Cn2c(CC)nc3c(C)cc(C)nc32)cc1?
IC50 [2]: 0.7 nM; IC50 [5]: 2.1 nM

Which Activity [3] does the source give for CCCCOC(=O)NS(=O)(=O)c1cc(CC(C)C)ccc1-c1cccc(Cn2ccnc2)c1 here?
Its Activity is “inactive”.

What about the Activity [4] of the same compound?
The Activity was “Active”.

With CCCCOC(=O)NS(=O)(=O)c1ccc(CC(C)C)cc1-c1ccc(Cn2ccnc2)cc1 as the compound, how does the Activity [3] read?
The Activity was “inactive”.

What about the Activity [4] of the same compound?
Its Activity is “Active”.

What does the source list for CCCCOC(=O)NS(=O)(=O)c1ccc(CC(C)C)cc1-c1cccc(Cn2ccnc2)c1?
inhibition [6]: Active; Activity [7]: inactive; Activity [4]: inactive

For CCCCOC(=O)NS(=O)(=O)c1sc(CC(C)C)cc1-c1ccc(Cn2ccnc2)cc1 [BULOXIBUTID], which Ki [8] is on record?
The Ki was greater than 10000 nM.
